Tested on: HEK-293T
Assay: Multiplex assay against HEK293T;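 on Population Tubulin-Different-Phenotype (%): share of the cells with healthy nuclei that show this phenotype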
Type: toxicity, cell-based
Conditions: human
Method in brief: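 With compound added, live cells were imaged on a CQ1 microscope at 37°C and 5% CO2; staining with Hoechst33342, BioTracker Green Microtubule Cytoskeleton Dye, MitoTracker Red and Annexin V Alexa Fluor 680 had been done at seeding. The CellPathfinder machine-learning gating scheme split cells into Hoechst high-intensity objects or normal cells, normal cells into healthy, pyknosed or fragmented nuclei, and pyknosed cells into mitotic or apoptotic. The tubulin, mitochondrial-mass and membrane-permeability phenotypes are per cents of healthy-nucleus cells.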

[1] = 12 h, 1 µM, compound concentration 1 uM, replicate 1
[2] = 12 h, 1 µM, compound concentration 1 uM, replicate 2
[3] = 12 h, 10 µM, compound concentration 10 uM, replicate 1
[4] = 12 h, 10 µM, compound concentration 10 uM, replicate 2
[5] = 24 h, 1 µM, compound concentration 1 uM, replicate 1
[6] = 24 h, 1 µM, compound concentration 1 uM, replicate 2
[7] = 24 h, 10 µM, compound concentration 10 uM, replicate 1
[8] = 24 h, 10 µM, compound concentration 10 uM, replicate 2

## CC[C@@H]1C(=O)N(C)c2cnc(Nc3ccc(C(=O)NC4CCN(C)CC4)cc3OC)nc2N1C1CCCC1 [BI-2536]
[1]
  Population Apoptotic (%): 15%
  Population Fragmented Nuclei (%): 15%
  Population Healthy Nuclei (%): 61%
  Population Hoechst High Intensity Objects (%): 12%
  Population Membrane Permeable-Phenotype (%): 12%
  Population Mitochondria Different-Phenotype (%): 10%
  Population Mitotic Cells (%): 84%
  Population Normal (%): 87%
  Population Pyknosed Nuclei (%): 22%
  Population Tubulin-Different-Phenotype (%): 14%
  Total Cell Count: 578
[2]
  Population Apoptotic (%): 12%
  Population Fragmented Nuclei (%): 3%
  Population Healthy Nuclei (%): 82%
  Population Hoechst High Intensity Objects (%): 2%
  Population Membrane Permeable-Phenotype (%): 7%
  Population Mitochondria Different-Phenotype (%): 28%
  Population Mitotic Cells (%): 87%
  Population Normal (%): 97%
  Population Pyknosed Nuclei (%): 13%
  Population Tubulin-Different-Phenotype (%): 41%
  Total Cell Count: 1166
[3]
  Population Apoptotic (%): 32%
  Population Fragmented Nuclei (%): 17%
  Population Healthy Nuclei (%): 59%
  Population Hoechst High Intensity Objects (%): 11%
  Population Membrane Permeable-Phenotype (%): 17%
  Population Mitochondria Different-Phenotype (%): 40%
  Population Mitotic Cells (%): 67%
  Population Normal (%): 88%
  Population Pyknosed Nuclei (%): 23%
  Population Tubulin-Different-Phenotype (%): 90%
  Total Cell Count: 497
[4]
  Population Apoptotic (%): 12%
  Population Fragmented Nuclei (%): 4%
  Population Healthy Nuclei (%): 81%
  Population Hoechst High Intensity Objects (%): 3%
  Population Membrane Permeable-Phenotype (%): 24%
  Population Mitochondria Different-Phenotype (%): 43%
  Population Mitotic Cells (%): 87%
  Population Normal (%): 96%
  Population Pyknosed Nuclei (%): 13%
  Population Tubulin-Different-Phenotype (%): 98%
  Total Cell Count: 911
[5]
  Population Apoptotic (%): 14%
  Population Fragmented Nuclei (%): 14%
  Population Healthy Nuclei (%): 62%
  Population Hoechst High Intensity Objects (%): 12%
  Population Membrane Permeable-Phenotype (%): 5%
  Population Mitochondria Different-Phenotype (%): 12%
  Population Mitotic Cells (%): 85%
  Population Normal (%): 87%
  Population Pyknosed Nuclei (%): 23%
  Population Tubulin-Different-Phenotype (%): 19%
  Total Cell Count: 553
[6]
  Population Apoptotic (%): 6%
  Population Fragmented Nuclei (%): 2%
  Population Healthy Nuclei (%): 66%
  Population Hoechst High Intensity Objects (%): 4%
  Population Membrane Permeable-Phenotype (%): 2%
  Population Mitochondria Different-Phenotype (%): 22%
  Population Mitotic Cells (%): 93%
  Population Normal (%): 95%
  Population Pyknosed Nuclei (%): 31%
  Population Tubulin-Different-Phenotype (%): 48%
  Total Cell Count: 1114
[7]
  Population Apoptotic (%): 39%
  Population Fragmented Nuclei (%): 17%
  Population Healthy Nuclei (%): 57%
  Population Hoechst High Intensity Objects (%): 12%
  Population Membrane Permeable-Phenotype (%): 7%
  Population Mitochondria Different-Phenotype (%): 80%
  Population Mitotic Cells (%): 60%
  Population Normal (%): 87%
  Population Pyknosed Nuclei (%): 25%
  Population Tubulin-Different-Phenotype (%): 93%
  Total Cell Count: 510
[8]
  Population Apoptotic (%): 11%
  Population Fragmented Nuclei (%): 11%
  Population Healthy Nuclei (%): 62%
  Population Hoechst High Intensity Objects (%): 3%
  Population Membrane Permeable-Phenotype (%): 8%
  Population Mitochondria Different-Phenotype (%): 59%
  Population Mitotic Cells (%): 88%
  Population Normal (%): 96%
  Population Pyknosed Nuclei (%): 26%
  Population Tubulin-Different-Phenotype (%): 97%
  Total Cell Count: 1005

Reference: ChEMBL document CHEMBL4689842, “EUbOPEN Chemogenomics Library wave 1” (2021)
